Measurements reported in ChEMBL document CHEMBL4364272, “Discovery of a Lead Triphenylethanamine Cholesterol Ester Transfer Protein (CETP) Inhibitor” (ACS Med Chem Lett, 2019).
The source made the active and inactive calls. The calls are words filed in the database; no cut-off is given here.

Experiments:
[1] = Half life in Sprague-Dawley rat at 1 mg/kg, iv or 10 mg/kg, po administered via gavage measured upto 24 hrs by LC-MS/MS; type: ADME, organism-based; conditions: in vivo
Procedure, shortened: (§1)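 Single IV and oral doses: rat 1 mg/kg IV and 10 mg/kg PO; mouse 5 mg/kg IV and 10 mg/kg PO; monkey 1 mg/kg IV and 5 mg/kg PO. IV vehicle was 10% Cremophor/10% EtOH/80% H2O for rodents and 70% PEG-400/10% EtOH/20% H2O for monkey. Oral vehicle was 15% Miglyol 812/30% Capmul MCM/15% Triacetin/40% Cremophor RH40, or the Cremophor vehicle for rat. Vss, Cl, t1/2 and %F were derived.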

[2] = Half life in cynomolgus monkey at 1 mg/kg, iv or 5 mg/kg, po administered via gavage measured upto 24 hrs by LC-MS/MS; type: ADME, organism-based, Macaca fascicularis; conditions: in vivo; procedure, shortened: as §1
[3] = Oral bioavailability in Sprague-Dawley rat at 10 mg/kg administered via gavage measured upto 24 hrs by LC-MS/MS; type: ADME, organism-based; conditions: in vivo; procedure, shortened: as §1
[4] = Cardiac toxicity in telemetered rat assessed as change in diastolic blood pressure at 2.5 mg/kg administered as iv infusion for 5 mins followed by 7.5 mg/kg, iv infusion for 55 mins; type: organism-based; conditions: in vivo
Procedure, shortened: (§2)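 Rats were telemetered and given a total of 10 mg/kg IV: 2.5 mg/kg infused over 5 min, then 7.5 mg/kg infused over 55 min (n = 7). Mean, systolic and diastolic BP, heart rate and locomotor activity were monitored, and the observed Cmax was recorded.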

Mus musculus = assay: In vivo inhibition of CETP in hCETP/apoB-100 dual transgenic mouse assessed as reduction in [3H]-CE transfer at 0.5 mg/kg, po administered via gavage measured after 2 to 8 hrs by radioactivity based assay; type: functional, organism-based
[5] = Volume of distribution at steady state in Balb/c mouse at 5 mg/kg, iv or 10 mg/kg, po administered via gavage measured upto 24 hrs by LC-MS/MS; type: ADME, organism-based; conditions: in vivo, read-out: Vdss; procedure, shortened: as §1
[6] = Plasma concentration in hamster at 10 mg/kg, po qd administered for 7 days; type: ADME, organism-based; conditions: cricetinae
Procedure, shortened: (§3)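 Hamsters received 10 mg/kg. Plasma cholesterol profiles were resolved by FPLC to give HDL cholesterol change, and plasma exposure was measured.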

[7] = target: T1, Cholesteryl ester transfer protein (Homo sapiens, UniProt P11597); assay: Inhibition of CETP in human whole plasma assessed as reduction in [3H]-CE/HDL transfer incubated for 2.5 hrs by topcount scintillation counting assay; type: cell-free
T1 sequence (P11597 whole entry): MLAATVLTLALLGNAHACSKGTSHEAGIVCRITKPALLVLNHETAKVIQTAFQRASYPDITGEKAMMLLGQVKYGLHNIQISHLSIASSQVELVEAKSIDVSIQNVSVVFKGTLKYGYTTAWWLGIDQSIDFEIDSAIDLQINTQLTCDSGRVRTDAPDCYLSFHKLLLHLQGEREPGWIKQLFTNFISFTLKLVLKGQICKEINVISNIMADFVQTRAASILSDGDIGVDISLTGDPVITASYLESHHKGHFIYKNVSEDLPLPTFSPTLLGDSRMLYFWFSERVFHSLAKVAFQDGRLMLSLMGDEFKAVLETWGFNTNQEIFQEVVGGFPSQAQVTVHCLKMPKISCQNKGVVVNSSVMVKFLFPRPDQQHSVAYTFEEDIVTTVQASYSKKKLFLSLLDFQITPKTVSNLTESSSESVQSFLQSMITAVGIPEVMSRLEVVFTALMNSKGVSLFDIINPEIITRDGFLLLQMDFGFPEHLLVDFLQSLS
Procedure, shortened: (§4)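 CETP activity was measured by scintillation proximity assay and by human whole plasma assay. Each was run in duplicate at six concentrations, and the mean values were used to calculate IC50.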

[8] = Stability in human liver microsomes assessed as parent compound remaining at 50 uM preincubated for 5 to 7 mins followed by NADPH addition and measured 10 mins post-dose by LC-MS/MS; type: ADME, Microsome; conditions: read-out: Stability
[9] = Cmax in telemetered rat at 2.5 mg/kg administered as iv infusion for 5 mins followed by 7.5 mg/kg, iv infusion for 55 mins; type: ADME, organism-based; design: dose 2.5 mg/kg, route intravenous; conditions: in vivo; procedure, shortened: as §2
[10] = Half life in Balb/c mouse at 5 mg/kg, iv or 10 mg/kg, po administered via gavage measured upto 24 hrs by LC-MS/MS; type: ADME, organism-based; conditions: in vivo; procedure, shortened: as §1
[11] = Oral bioavailability in Balb/c mouse at 10 mg/kg measured upto 24 hrs by LC-MS/MS; type: ADME, organism-based; conditions: in vivo; procedure, shortened: as §1
[12] = target: Voltage-gated inwardly rectifying potassium channel KCNH2 (Homo sapiens, UniProt Q12809); assay: Inhibition of human ERG expressed in HEK293 cells by flux assay
Voltage-gated inwardly rectifying potassium channel KCNH2, sequence (Q12809 whole entry): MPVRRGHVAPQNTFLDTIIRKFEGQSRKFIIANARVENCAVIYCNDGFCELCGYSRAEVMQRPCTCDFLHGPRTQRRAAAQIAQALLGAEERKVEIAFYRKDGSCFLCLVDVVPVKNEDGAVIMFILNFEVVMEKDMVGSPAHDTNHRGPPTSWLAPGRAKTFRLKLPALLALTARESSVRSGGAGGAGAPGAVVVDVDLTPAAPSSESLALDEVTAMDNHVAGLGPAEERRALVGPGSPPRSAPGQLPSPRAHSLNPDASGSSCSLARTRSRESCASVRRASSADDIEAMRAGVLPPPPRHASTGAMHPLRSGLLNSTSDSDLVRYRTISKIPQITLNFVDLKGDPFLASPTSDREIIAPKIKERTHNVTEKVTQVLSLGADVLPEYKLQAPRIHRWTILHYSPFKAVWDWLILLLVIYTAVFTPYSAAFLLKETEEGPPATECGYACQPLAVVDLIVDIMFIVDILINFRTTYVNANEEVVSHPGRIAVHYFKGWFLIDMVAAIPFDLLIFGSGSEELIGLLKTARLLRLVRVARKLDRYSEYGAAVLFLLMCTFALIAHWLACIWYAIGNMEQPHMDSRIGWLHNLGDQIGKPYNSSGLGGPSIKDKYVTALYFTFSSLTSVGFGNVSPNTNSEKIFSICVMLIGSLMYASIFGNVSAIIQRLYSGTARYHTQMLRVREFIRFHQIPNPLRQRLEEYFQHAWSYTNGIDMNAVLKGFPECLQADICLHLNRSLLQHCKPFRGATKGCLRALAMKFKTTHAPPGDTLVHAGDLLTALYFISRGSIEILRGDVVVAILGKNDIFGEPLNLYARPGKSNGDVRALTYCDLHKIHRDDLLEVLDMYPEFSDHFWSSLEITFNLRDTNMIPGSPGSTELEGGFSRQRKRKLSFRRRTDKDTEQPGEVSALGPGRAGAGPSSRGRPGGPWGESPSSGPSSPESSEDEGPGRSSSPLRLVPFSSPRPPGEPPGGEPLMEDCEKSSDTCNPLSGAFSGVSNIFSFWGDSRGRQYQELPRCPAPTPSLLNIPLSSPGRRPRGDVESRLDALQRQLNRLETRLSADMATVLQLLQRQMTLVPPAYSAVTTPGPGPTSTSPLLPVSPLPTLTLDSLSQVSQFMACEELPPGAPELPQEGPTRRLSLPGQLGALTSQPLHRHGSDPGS

CYP11B2 = assay: Effect on CYP11B2 gene expression in human NCI-H295R cells at 10 uM measured after 24 hrs relative to control; type: ADME, cell-based; conditions: read-out: FC
Procedure, shortened: (§5)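 H295R cells were incubated for 24 h with test agent at 10 μM or angiotensin-II at 0.1 μM. CYP11B1 and CYP11B2 mRNA levels were measured and expressed as fold of control.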

CYP11B1 = assay: Effect on CYP11B1 gene expression in human NCI-H295R cells at 10 uM measured after 24 hrs relative to control; type: ADME, cell-based; conditions: read-out: FC; procedure, shortened: as §5
[13] = Volume of distribution at steady state in cynomolgus monkey at 1 mg/kg, iv or 5 mg/kg, po administered via gavage measured upto 24 hrs by LC-MS/MS; type: ADME, organism-based, Macaca fascicularis; conditions: in vivo, read-out: Vdss; procedure, shortened: as §1
[14] = Cardiac toxicity in telemetered rat assessed as change in heart rate at 2.5 mg/kg administered as iv infusion for 5 mins followed by 7.5 mg/kg, iv infusion for 55 mins; type: organism-based; conditions: in vivo; procedure, shortened: as §2
[15] = Oral bioavailability in cynomolgus monkey at 5 mg/kg administered via gavage measured upto 24 hrs by LC-MS/MS; type: ADME, organism-based, Macaca fascicularis; conditions: in vivo; procedure, shortened: as §1
[16] = Cardiac toxicity in telemetered rat assessed as change in systolic blood pressure at 2.5 mg/kg administered as iv infusion for 5 mins followed by 7.5 mg/kg, iv infusion for 55 mins; type: organism-based; conditions: in vivo; procedure, shortened: as §2
[17] = Clearance in cynomolgus monkey at 1 mg/kg, iv or 5 mg/kg, po administered via gavage measured upto 24 hrs by LC-MS/MS; type: ADME, organism-based, Macaca fascicularis; conditions: in vivo; procedure, shortened: as §1
[18] = Stability in mouse liver microsomes assessed as parent compound remaining at 50 uM preincubated for 5 to 7 mins followed by NADPH addition and measured 10 mins post-dose by LC-MS/MS; type: ADME, Microsome; conditions: read-out: Stability
[19] = Clearance in Balb/c mouse at 5 mg/kg, iv or 10 mg/kg, po administered via gavage measured upto 24 hrs by LC-MS/MS; type: ADME, organism-based; conditions: in vivo; procedure, shortened: as §1
[20] = Volume of distribution at steady state in Sprague-Dawley rat at 1 mg/kg, iv or 10 mg/kg, po administered via gavage measured upto 24 hrs by LC-MS/MS; type: ADME, organism-based; conditions: in vivo, read-out: Vdss; procedure, shortened: as §1
[21] = Toxicity in telemetered rat assessed as effect on locomotor activity at 2.5 mg/kg administered as iv infusion for 5 mins followed by 7.5 mg/kg, iv infusion for 55 mins; type: organism-based; conditions: in vivo; procedure, shortened: as §2
[22] = Clearance in Sprague-Dawley rat at 1 mg/kg, iv or 10 mg/kg, po administered via gavage measured upto 24 hrs by LC-MS/MS; type: ADME, organism-based; conditions: in vivo; procedure, shortened: as §1
Hamster = assay: In vivo inhibition of CETP in hamster assessed as increase in HDL cholesterol at 10 mg/kg, po qd administered for 7 days measured 6 hrs post-dose on every other day by FPLC analysis relative to control; type: functional; conditions: Cricetinae; procedure, shortened: as §3
[23] = target: T1, Cholesteryl ester transfer protein; assay: Inhibition of human recombinant CETP assessed as reduction in [3H]CE/HDL transfer incubated for 4 hrs by scintillation proximity assay; procedure, shortened: as §4
[24] = target: T2, Cholesteryl ester transfer protein (Homo sapiens) (UniProt P11597); assay: Potency index, ratio of torcetrapib IC50 to test compound IC50 for inhibition of CETP in human whole plasma; type: cell-free
T2 sequence (whole entry): T1 sequence (P11597 whole entry)

NC(C(=O)N[C@@](Cc1ccccc1)(c1cc(F)cc(OC(F)(F)C(F)F)c1)c1ccc(F)c(OC2CC2)c1)C(O)(C(F)(F)F)C(F)(F)F (stereo partly drawn)
half-life [1]: 25 h | half-life [2]: 69 h | bioavailability [3]: 39% | Activity [4]: Non-Toxic | inhibition (Mus musculus): Active | Vd [5]: 0.4 L/kg | concentration at 168 h [6]: 0.9 µM | IC50 [7]: 62 nM | remaining at 10 min, 50 µM [8]: 100% | Cmax [9]: 23.5 µM | half-life [10]: 5 h | bioavailability [11]: 18% | IC50 [12]: > 80000 nM | fold induction at 24 h, 10 µM (CYP11B2): 0.9 to 2.1 | fold induction at 24 h, 10 µM (CYP11B1): 1.3 | Vd [13]: 3.7 L/kg | Activity [14]: Non-Toxic | bioavailability [15]: 27% | Activity [16]: Non-Toxic | clearance [17]: 0.7 mL/min/kg | remaining at 10 min, 50 µM [18]: 100% | clearance [19]: 1.9 mL/min/kg | Vd [20]: 1.5 L/kg | Activity [21]: Non-Toxic | clearance [22]: 2.9 mL/min/kg | inhibition in vivo at 10 mg/kg (Hamster): 32% | IC50 [23]: 2 nM | Ratio IC50 [24]: 2
